Legend:
Type in all cases: functional, Artery
[1] = system: Rattus norvegicus; assay: The compound was tested for the maximum fall in systolic blood pressure 1-6 hr of 10.0 mg/kg oral dose administration in rats
Outline: (§1)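 Conscious spontaneously hypertensive rats of Japanese (Okamoto) strain, 14-24 weeks old, hypertensive if systolic pressure >180 mmHg; groups of six per dose level unless indicated. Oral gavage via esophageal needle as solution or suspension in 1% w/v methylcellulose. Tail-cuff systolic pressure (each value mean of ≥6 recordings) taken predose and at intervals up to 6 h postdose.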

[2] = system: Rattus norvegicus; assay: The compound was tested for the maximum fall in systolic blood pressure 1-6 hr of 3.0 mg/kg oral dose administration in rats; outline: as §1
[3] = system: Rattus norvegicus; assay: The compound was tested for the maximum fall in systolic blood pressure 1-6 hr of 0.3 mg/kg oral dose administration in rats; outline: as §1
[4] = system: Rattus norvegicus; assay: The compound was tested for the maximum fall in systolic blood pressure 1-6 hr of 1.0 mg/kg oral dose administration in rats; outline: as §1
[5] = system: Rattus norvegicus; assay: The compound was tested for the maximum fall in systolic blood pressure 1-6 hr of 0.1 mg/kg oral dose administration in rats; outline: as §1
[6] = system: Rattus norvegicus; assay: The compound was tested for the maximum fall in systolic blood pressure 1-6 hr of 10 mg/kg oral dose administration in rats; outline: as §1
[7] = system: Rattus norvegicus; assay: The compound was tested for the maximum fall in systolic blood pressure 1-6 hr of 3 mg/kg oral dose administration in rats; outline: as §1

Structure (SMILES) | Max fall in blood pressure [1] [%] | Max fall in blood pressure [2] [%] | Max fall in blood pressure [4] [%] | other results
CNC(=O)NC1c2cc(C#N)ccc2CC(C)(C)C1O (centres undefined) | 52 | 23 | – | –
CNC(=O)NC1c2cc(C#N)ccc2OC(C)(C)[C@H]1O (some centres undefined) | – | – | 61 | Max fall in blood pressure [3]: 31%
CN(C)C(=O)CC1c2cc(C#N)ccc2OC(C)(C)C1O (centres undefined) | – | 51 | 28 | –
CC1(C)C=C(N2CCCC2=O)c2cc(C#N)ccc2N1 | 49 | 29 | 10 | –
CC1(C)Cc2ccc(C#N)cc2C(N2CCCC2=O)C1O (centres undefined) | 32 | 29 | – | –
CC1(C)C=C(N2CCCC2=O)c2cc(C#N)ccc2O1 | – | – | – | Max fall in blood pressure [3]: 47%; Max fall in blood pressure [5]: 12%
CC1(C)Nc2ccc(Br)cc2C(N2CCCC2=O)C1O (centres undefined) | – | – | – | Max fall in blood pressure [6]: 6%
CC1(C)C=C(N2CCCC2=O)c2cc(Br)ccc2N1 | – | – | – | Max fall in blood pressure [6]: 4%
CC1(C)Oc2ccc(C#N)cc2C(NC(=O)c2ccccc2)C1O (centres undefined) | 41 | – | – | Max fall in blood pressure [3]: 16%
CN1CCC(C2c3cc(C#N)ccc3OC(C)(C)C2O)C1=O (centres undefined) | 21 | – | – | Max fall in blood pressure [7]: 10%
CC1(C)Nc2ccc(Cl)cc2C(N2CCCC2=O)C1O (centres undefined) | – | – | – | Max fall in blood pressure [6]: 8%
CC(=O)NC1c2cc(C#N)ccc2CC(C)(C)C1O (centres undefined) | – | 34 | 22 | –
CC1(C)Nc2ccc(C#N)cc2C(N2CCCC2=O)C1O (centres undefined) | 39 | 26 | – | Max fall in blood pressure [6]: 9%
CC1(C)C=C(N2CCCC2=O)c2cc(C#N)ccc2C1 | – | 50 | 23 | –
CC1(C)Cc2ccc(C#N)cc2C(NC(=O)c2ccccc2)C1O (centres undefined) | 44 | 16 | – | –
CC1(C)Oc2ccc(Cl)cc2C(N2CCCC2=O)C1O (centres undefined) | – | – | – | Max fall in blood pressure [6]: 37%
CC(=O)CC1c2cc(C#N)ccc2OC(C)(C)C1O (centres undefined) | 30 | – | 5 | –
CNC(=O)CC1c2cc(C#N)ccc2OC(C)(C)C1O (centres undefined) | – | 9 | – | –
CC1(C)C=C(N2CCCC2=O)c2cc(Cl)ccc2N1 | – | – | – | Max fall in blood pressure [6]: 13%
CC(=O)NC1c2cc(C#N)ccc2OC(C)(C)C1O (centres undefined) | – | 47 | 67 | Max fall in blood pressure [5]: 18%
CC1(C)Oc2ccc(C#N)cc2C(N2CCCC2=O)C1O (centres undefined) [CROMAKALIM] | – | – | 47 | Max fall in blood pressure [3]: 39%

— ChEMBL document CHEMBL1125794, “Synthesis and antihypertensive activity of pyran oxygen and amide nitrogen replacement analogues of the potassium channel activator cromakalim” (1991)
